Assay results reported in ChEMBL document CHEMBL2040713, “Finger-loop inhibitors of the HCV NS5b polymerase. Part 1: Discovery and optimization of novel 1,6- and 2,6-macrocyclic indole series” (Bioorg Med Chem Lett, 2012).

Experiments:
[1] = test system: Hepatitis C virus; assay: Antiviral activity against HCV infected in human […] cells assessed as inhibition of viral RNA replication; assay type: functional, organism-based, Hepacivirus hominis
Method in brief: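 Replicon assay: subgenomic HCV RNA replication in Huh-7 cells carrying a bicistronic expression construct. Inhibition expressed as EC50.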

[2] = Inhibition of purified HCV NS5B Cdelta21 polymerase; parameters: species or system Hepacivirus hominis
[3] = Drug level in Sprague-Dawley rat liver at 2 mg/kg, iv and 10 mg/kg, po after 7 hrs; assay type: ADME, organism-based; settings: read-out: Drug uptake
Method in brief: (§1)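 Sprague–Dawley rats given 2 mg/kg iv in PEG400/saline (70:30) or 10 mg/kg po in PEG400 with 2% Vitamin E TPGS. Liver concentration (ng/g) measured 7 h post dose. Liver-to-plasma ratio taken at the same time.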

[4] = Drug metabolism in human liver microsomes at 5 uM after 15 mins; assay type: ADME, Microsome; settings: read-out: Drug metabolism
[5] = Volume of distribution at steady state in Sprague-Dawley rat at 2 mg/kg, iv and 10 mg/kg, po; assay type: ADME, organism-based; settings: in vivo, read-out: Vdss
Method in brief: (§2)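 Sprague–Dawley rats, single dose. IV arm at 2 mg/kg in PEG400/saline (70:30), with plasma kinetics determined. Oral arm at 10 mg/kg in PEG400 containing 2% Vitamin E TPGS, compared against the iv data.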

[6] = Ratio of drug level in liver to plasma in Sprague-Dawley rat at 2 mg/kg, iv and 10 mg/kg, po after 7 hrs; assay type: ADME, organism-based; method in brief: as §1
[7] = Clearance in Sprague-Dawley rat at 2 mg/kg, iv and 10 mg/kg, po; assay type: ADME, organism-based; settings: in vivo; method in brief: as §2
[8] = Drug metabolism in rat liver microsomes at 5 uM after 15 mins; assay type: ADME, Microsome; settings: read-out: Drug metabolism
[9] = Half life in Sprague-Dawley rat at 2 mg/kg, iv and 10 mg/kg, po; assay type: ADME, organism-based; settings: in vivo; method in brief: as §2
[10] = Oral bioavailability in Sprague-Dawley rat at 10 mg/kg; assay type: ADME, organism-based; settings: in vivo; method in brief: as §2
[11] = test system: Liver microsomes; assay: Metabolic stability in human liver microsomes assessed as glutathione conjugates formation at 40 uM in presence of glutathione; assay type: ADME, Microsome
Method in brief: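 Human liver microsomes (1 mg/mL protein) in 100 mM KPi, pH 7.4, with 5 mM MgCl2, 1 mM EDTA and 2 mM NADPH. Trapping agent was 2 mM GSH, or a GSH/stable-label GSH mix (1 mM/1 mM). Compound at 40 µM final, added from a 20 mM stock. Read-out was glutathione conjugate formation.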

[12] = Apparent permeability from apical to basolateral side of human Caco2 cells; assay type: ADME, cell-based; settings: Caco-2
[13] = Efflux ratio of compound permeability in human Caco2 cells; assay type: ADME, cell-based; settings: Caco-2

SMILES | EC50 [1] [nM] | IC50 [2] [nM] | metabolised at 0.25 h, 5 µM [4] [%] | metabolised at 0.25 h, 5 µM [8] [%] | further results
CN1CCCCNC(=O)Cn2c(-c3ccoc3)c(C3CCCCC3)c3ccc(cc32)C(=O)NS1(=O)=O | 1580 | 110 |  |  | 
COc1ccc(-c2c(C3CCCCC3)c3ccc4cc3n2CC(=O)NCCCCN(C)S(=O)(=O)NC4=O)cc1 | 1760 | 180 |  |  | 
COc1ccc(-c2c(C3CCCCC3)c3ccc4cc3n2CC(=O)NCCN(C)CCNS(=O)(=O)NC4=O)cc1 | 3470 | 440 |  |  | 
COc1ccc(-c2c(C3CCCCC3)c3ccc4cc3n2CC(=O)NN(C)CCN2CCN(CC2)S(=O)(=O)NC4=O)cc1 | 3500 |  |  |  | 
CN1CCCCCNC(=O)Cn2c(-c3ccc(Cl)cc3)c(C3CCCCC3)c3ccc(cc32)C(=O)NS1(=O)=O | 590 | 190 |  |  | 
CN1CCCCNC(=O)COc2ccccc2-c2c(C3CCCCC3)c3ccc(cc3n2C)C(=O)NS1(=O)=O | 7560 | 1900 |  |  | 
CN1CCCCCNC(=O)COc2ccc(F)cc2-c2c(C3CCCCC3)c3ccc(cc3n2C)C(=O)NS1(=O)=O | 680 | 88 | 59 | 56 | 
CC(C)n1c2c(C3CCCCC3)c3ccc(cc31)C(=O)NS(=O)(=O)N(C)CCOCCN(C)C(=O)COc1ccccc1-2 | 11900 | 1660 | 64 | 35 | 
CN1CCOCCN(C)S(=O)(=O)NC(=O)c2ccc3c(C4CCCCC4)c(n(C4CCCC4)c3c2)-c2ccccc2OCC1=O | 15700 | 1490 | 74 | 40 | 
CN1CCN2CCN(CC2)C(=O)COc2ccccc2-c2c(C3CCCCC3)c3ccc(cc3n2C)C(=O)NS1(=O)=O | 240 | 140 | 56 | 35 | 
O=C1Cn2c(-c3ccoc3)c(C3CCCCC3)c3ccc(cc32)C(=O)NCC/C=C/CCN1 | 3400 | 2200 | > 95 | > 95 | 
O=C1Cn2c(-c3ccoc3)c(C3CCCCC3)c3ccc(cc32)C(=O)NCCCCCCN1 | 4300 | 9500 | > 95 | > 95 | 
O=C1Cn2c(-c3ccoc3)c(C3CCCCC3)c3ccc(cc32)C(=O)NCC/C=C/CCCN1 | 2600 |  | > 95 | > 95 | 
O=C1Cn2c(-c3ccoc3)c(C3CCCCC3)c3ccc(cc32)C(=O)NS(=O)(=O)C/C=C/CCN1 | 7500 |  |  |  | Papp A→B [12]: < 1 ×10⁻⁶ cm/s; efflux ratio [13]: > 25
CN1C/C=C/CCNC(=O)Cn2c(-c3ccoc3)c(C3CCCCC3)c3ccc(cc32)C(=O)NS1(=O)=O | 720 |  |  |  | 
CN1CCCCCNC(=O)Cn2c(-c3ccoc3)c(C3CCCCC3)c3ccc(cc32)C(=O)NS1(=O)=O | 790 |  | 67 | 63 | concentration at 7 h [3]: 3740 ng/g; Vd [5]: 2.4 L/kg; Kp at 7 h [6]: 150; clearance [7]: 123 mL/min/kg; half-life [9]: 24 min; bioavailability [10]: 40%

Continued by falling EC50 [1], values first:

EC50 [1] [nM] | IC50 [2] [nM] | metabolised at 0.25 h, 5 µM [4] [%] | metabolised at 0.25 h, 5 µM [8] [%] | SMILES | further results
530 |  |  |  | CN1CCCCN(C)S(=O)(=O)NC(=O)c2ccc3c(C4CCCCC4)c(-c4ccc(Cl)cc4)n(c3c2)CC1=O | 
460 | 110 | 81 | 58 | CN1CCCCCNC(=O)COc2cc(F)ccc2-c2c(C3CCCCC3)c3ccc(cc3n2C)C(=O)NS1(=O)=O | 
430 |  |  |  | CN1CCCCCNC(=O)Cn2c(-c3ccccc3)c(C3CCCCC3)c3ccc(cc32)C(=O)NS1(=O)=O | 
350 |  |  |  | COc1ccc(-c2c(C3CCCCC3)c3ccc4cc3n2CC(=O)NCCCCCN(C)S(=O)(=O)NC4=O)cc1 | 
310 | 97 | 92 | 60 | CN1CCCCN(C)S(=O)(=O)NC(=O)c2ccc3c(C4CCCCC4)c(n(C)c3c2)-c2ccccc2OCC1=O | concentration at 7 h [3]: 1520 ng/g; Vd [5]: 2.6 L/kg; Kp at 7 h [6]: 99; clearance [7]: 128 mL/min/kg; half-life [9]: 18 min; bioavailability [10]: 9%
190 | 110 | 65 | 50 | CN1CCOCCN(C)S(=O)(=O)NC(=O)c2ccc3c(C4CCCCC4)c(n(C)c3c2)-c2ccccc2OCC1=O | concentration at 7 h [3]: 1720 ng/g; Vd [5]: 7 L/kg; Stability [11]: Stable; Kp at 7 h [6]: 64; clearance [7]: 115 mL/min/kg; half-life [9]: 60 min; bioavailability [10]: 14%
180 | 33 | 71 | 44 | CN1CCCCCNC(=O)COc2ccccc2-c2c(C3CCCCC3)c3ccc(cc3n2C)C(=O)NS1(=O)=O | 
170 | 54 | 96 | 64 | COc1ccc2c(c1)OCC(=O)N(C)CCCCN(C)S(=O)(=O)NC(=O)c1ccc3c(C4CCCCC4)c-2n(C)c3c1 | 
150 | 56 | 69 | 52 | COc1ccc2c(c1)OCC(=O)N(C)CCOCCN(C)S(=O)(=O)NC(=O)c1ccc3c(C4CCCCC4)c-2n(C)c3c1 | 
